≈ marks a conversion by molar mass, not a printed value.
Tests used:
[1] = Clearance in rat at 10 mg/kg, po; assay type: ADME, organism-based; set-up: dose 10 mg/kg, route oral; conditions: in vivo
Method in brief: (§1)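 Rat, oral dosing at 10 mg/kg given as the sodium carboxylate salt. Read-outs: F, clearance, Cmax, AUC and half-life.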

[2] = tested on: Rattus norvegicus; experiment: Reduction of CysLT production in lung lavage fluid of po dosed calcium ionophore A23187 treated rat bronchoalveolar lavage model administered 4 hrs prior to calcium ionophore A23187 challenge; assay type: functional
Method in brief: (§2)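 Rat BAL model. Oral dose-response study with dosing 4 h before ionophore challenge; ED50 for LTB4 and CysLT in lavage fluid.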

[3] = tested on: Rattus norvegicus; experiment: Reduction of LTB4 production in lung lavage fluid of po dosed calcium ionophore A23187 treated rat bronchoalveolar lavage model administered 4 hrs prior to calcium ionophore A23187 challenge; assay type: functional; method in brief: as §2
[4] = tested on: Rattus norvegicus; experiment: Reduction of CysLT production in lung lavage fluid of calcium ionophore A23187 treated rat bronchoalveolar lavage model at 10 mg/kg, po administered 4 hrs prior to calcium ionophore A23187 challenge; assay type: functional; set-up: scale not given: the % may be the effect or the level left
Method in brief: (§3)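 Rat bronchoalveolar lavage model. Oral dose of 10 mg/kg as the sodium carboxylate salt, given 4 h before ionophore challenge. LTB4 and CysLT measured in lung lavage fluid; average plasma levels taken 3 h post dose.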

[5] = tested on: Blood; experiment: Reduction of LTB4 production in rat blood after 4 hrs; assay type: functional, tissue-based
Method in brief: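 Rat blood incubated with compound for 4 h, then ionophore challenge; inhibition of LTB4 production measured; IC50.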

[6] = Inhibition of LTB4 production in calcium ionophore A23187 treated human leukocytes; assay type: functional, cell-based; conditions: Leukocyte
Method in brief: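 Human leukocytes challenged with calcium ionophore; LTB4 produced by the cells was measured. IC50 is the average of n ≥ 3.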

[7] = Plasma concentration in calcium ionophore A23187 treated rat bronchoalveolar lavage model at 10 mg/kg, po administered 4 hrs prior to calcium ionophore A23187 challenge measured 3 hrs after post dose; assay type: ADME, organism-based; set-up: dose 10 mg/kg, route oral; method in brief: as §3
[8] = tested on: Blood; experiment: Reduction of LTB4 production in rat blood after 3 hrs; assay type: functional, tissue-based
[9] = tested on: Blood; experiment: Inhibition of LTB4 production in calcium ionophore treated A23187 human whole blood after 5 hrs; assay type: functional, tissue-based
Method in brief: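 Human whole blood incubated with compound for an extended 5 h before ionophore challenge; LTB4 production measured. IC50 from n = 6, each n the average of two donors.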

[10] = Cmax in rat at 10 mg/kg, po; assay type: ADME, organism-based; set-up: dose 10 mg/kg, route oral; conditions: in vivo; method in brief: as §1
[11] = molecular target: Cytochrome P450 3A4 (Homo sapiens, UniProt P08684); experiment: Induction of CYP3A4 activity; assay type: ADME
Method in brief: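 CYP3A4 induction assay measuring a compound's ability to raise CYP enzyme activity.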

[12] = molecular target: T1, Arachidonate 5-lipoxygenase-activating protein (Homo sapiens, UniProt P20292); experiment: Binding affinity to FLAP in human PMN derived membrane; assay type: cell membranes
T1 sequence (P20292 whole entry): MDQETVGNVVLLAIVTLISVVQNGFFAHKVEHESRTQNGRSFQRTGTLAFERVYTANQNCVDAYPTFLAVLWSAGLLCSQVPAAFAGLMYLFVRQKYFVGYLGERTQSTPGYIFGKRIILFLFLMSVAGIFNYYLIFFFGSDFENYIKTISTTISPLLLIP
Method in brief: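 FLAP binding measured in membranes derived from human polymorphonuclear leukocytes (PMN). IC50 values are the average of n ≥ 3.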

[13] = Plasma concentration in calcium ionophore A23187 treated rat bronchoalveolar lavage model at 3 mg/kg, po administered 16 hrs prior to calcium ionophore A23187 challenge; assay type: ADME, organism-based; set-up: dose 3 mg/kg, route oral
Method in brief: (§4)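 Rat BAL model. 3 mg/kg given orally 16 h before ionophore challenge. LTB4 and CysLT inhibition measured in lavage fluid; average plasma levels measured at that time point.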

[14] = tested on: Rattus norvegicus; experiment: Reduction of LTB4 production in lung lavage fluid of calcium ionophore A23187 treated rat bronchoalveolar lavage model at 10 mg/kg, po administered 4 hrs prior to calcium ionophore A23187 challenge; assay type: functional; set-up: scale not given: the % may be the effect or the level left; method in brief: as §3
[15] = Half life in rat at 10 mg/kg, po; assay type: ADME, organism-based; set-up: dose 10 mg/kg, route oral; conditions: in vivo; method in brief: as §1
[16] = molecular target: Cytochrome P450 2D6 (Homo sapiens, UniProt P10635); experiment: Inhibition of CYP2D6; assay type: ADME
[17] = Solubility in 0.9% saline; assay type: physicochemical
[18] = Bioavailability in rat at 10 mg/kg; assay type: ADME, organism-based; conditions: in vivo; method in brief: as §1
[19] = tested on: Blood; experiment: Inhibition of LTB4 production in calcium ionophore treated A23187 human whole blood after 15 mins; assay type: functional, tissue-based; conditions: 0.25 h
[20] = tested on: Rattus norvegicus; experiment: Reduction of LTB4 production in lung lavage fluid of calcium ionophore A23187 treated rat bronchoalveolar lavage model at 3 mg/kg, po administered 16 hrs prior to calcium ionophore A23187 challenge; assay type: functional; set-up: scale not given: the % may be the effect or the level left; method in brief: as §4
[21] = molecular target: Cytochrome P450 2C9 (Homo sapiens, UniProt P11712); experiment: Inhibition of CYP2C9; assay type: ADME
[22] = Solubility in water; assay type: physicochemical
[23] = tested on: Rattus norvegicus; experiment: Reduction of CysLT production in lung lavage fluid of calcium ionophore A23187 treated rat bronchoalveolar lavage model at 3 mg/kg, po administered 16 hrs prior to calcium ionophore A23187 challenge; assay type: functional; set-up: scale not given: the % may be the effect or the level left; method in brief: as §4

Chain of Cytochrome P450 2C9 (P11712 whole entry): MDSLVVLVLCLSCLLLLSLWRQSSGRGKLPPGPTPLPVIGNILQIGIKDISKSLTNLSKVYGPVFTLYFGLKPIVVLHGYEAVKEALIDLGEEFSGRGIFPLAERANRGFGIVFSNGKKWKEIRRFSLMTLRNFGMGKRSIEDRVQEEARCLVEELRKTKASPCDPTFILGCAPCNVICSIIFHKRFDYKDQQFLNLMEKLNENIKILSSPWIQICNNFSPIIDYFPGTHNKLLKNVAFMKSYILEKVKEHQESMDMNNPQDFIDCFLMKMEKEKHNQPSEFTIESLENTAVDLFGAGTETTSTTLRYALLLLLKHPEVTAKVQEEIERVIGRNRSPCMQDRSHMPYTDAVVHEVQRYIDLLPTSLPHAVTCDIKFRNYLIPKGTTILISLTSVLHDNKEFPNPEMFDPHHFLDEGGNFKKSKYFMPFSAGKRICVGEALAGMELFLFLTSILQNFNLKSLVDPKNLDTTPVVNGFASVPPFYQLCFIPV
Chain of Cytochrome P450 3A4 (P08684 whole entry): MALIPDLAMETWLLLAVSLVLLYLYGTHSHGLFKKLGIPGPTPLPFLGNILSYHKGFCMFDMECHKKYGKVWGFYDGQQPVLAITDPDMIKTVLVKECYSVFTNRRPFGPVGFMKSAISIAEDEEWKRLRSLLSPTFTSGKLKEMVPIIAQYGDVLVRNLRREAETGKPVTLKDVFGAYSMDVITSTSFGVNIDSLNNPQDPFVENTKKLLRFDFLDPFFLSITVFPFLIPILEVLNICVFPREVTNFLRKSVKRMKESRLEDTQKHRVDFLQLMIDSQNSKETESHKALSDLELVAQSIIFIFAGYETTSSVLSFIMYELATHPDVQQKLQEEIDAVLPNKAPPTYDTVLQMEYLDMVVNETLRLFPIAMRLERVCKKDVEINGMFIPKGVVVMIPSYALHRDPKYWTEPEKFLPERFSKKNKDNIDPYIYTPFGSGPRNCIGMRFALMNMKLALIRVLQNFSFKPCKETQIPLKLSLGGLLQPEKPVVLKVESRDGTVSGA
Chain of Cytochrome P450 2D6 (P10635 whole entry): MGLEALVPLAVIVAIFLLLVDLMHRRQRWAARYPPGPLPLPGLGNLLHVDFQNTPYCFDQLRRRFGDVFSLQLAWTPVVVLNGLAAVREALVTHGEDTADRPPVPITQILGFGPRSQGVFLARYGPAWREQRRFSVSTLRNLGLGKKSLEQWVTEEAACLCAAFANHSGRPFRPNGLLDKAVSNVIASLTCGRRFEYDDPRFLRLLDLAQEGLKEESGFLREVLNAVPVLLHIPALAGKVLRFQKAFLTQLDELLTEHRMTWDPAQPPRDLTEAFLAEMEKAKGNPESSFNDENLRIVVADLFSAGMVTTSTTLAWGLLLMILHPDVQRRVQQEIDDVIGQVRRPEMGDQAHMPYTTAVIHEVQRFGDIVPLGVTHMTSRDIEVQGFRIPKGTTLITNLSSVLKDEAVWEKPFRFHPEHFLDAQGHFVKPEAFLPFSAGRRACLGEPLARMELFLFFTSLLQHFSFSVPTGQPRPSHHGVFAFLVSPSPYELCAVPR

CL/F [1]: 11 mL/min/kg
IC50 [5]: 9 nM
IC50 [6]: 0.6 nM
concentration at 3 h [7]: 605 nM
IC50 [8]: 125 nM
IC50 [9]: 53 nM
Cmax [10]: 1600 nM
Activity [11]: Not Active
IC50 [12]: 2.2 nM
concentration at 16 h [13]: 4 nM
half-life [15]: 6.8 h
INH [16]: > 30 µM
solubility [17]: 30 µg/mL (≈ 0.0433 mM)
bioavailability [18]: 29%
IC50 [19]: 154 nM
IC50 [21]: 3700 nM
solubility [22]: 10000 µg/mL (≈ 14.4 mM)
Compound: COc1cnc(-c2ccc(Cn3c(CC(C)(C)C(=O)O)c(SC(C)(C)C)c4cc(OC[C@@H]5Cc6ccccc6N5C(C)=O)ccc43)cc2)nc1
ED50 [2]: 1.4 mg/kg
ED50 [3]: 0.8 mg/kg
Activity [4]: 87%
Activity [14]: 98%
Activity [20]: 77%
Activity [23]: 45%

Source: ChEMBL document CHEMBL1153124, “5-Lipoxygenase-activating protein inhibitors. Part 2: 3-{5-((S)-1-Acetyl-2,3-dihydro-1H-indol-2-ylmethoxy)-3-tert-butylsulfanyl-1-[4-(5-methoxy-pyrimidin-2-yl)-benzyl]-1H-indol-2-yl}-2,2-dimethyl-propionic acid (AM679)--a potent FLAP inhibitor” (Bioorg Med Chem Lett, 2010)
